The nature of data set [1]: Partition coefficient, logD between 1-octanol and pH 7.4 aqueous buffer by chromatographic analysis. Conditions: 1-octanol/pH 7.4 aqueous buffer. It counts as physicochemical. Summed up: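 LogD at pH 7.4, octanol/aqueous buffer partition, estimated by a chromatographic method adapted from a published procedure.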
Data set [2] deals with hERG (KCNH2) (Homo sapiens, UniProt Q12809). As to the kind of experiment: Inhibition of human ERG expressed in CHO cells at 10 uM incubated for 5 mins by patch-clamp assay relative to control. In kind it is cell-based. Conditions: CHO cells expressing human ERG. Summed up:
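hERG-expressing CHO cells grown at 32 °C, recorded by population patch clamp after amphotericin B perforation; PBS with Ca/Mg outside, KCl/EGTA/HEPES pH 7.3 inside. Holding −80 mV, step to 40 mV 2 s, then −50 mV 2 s; peak tail current before and after 5 min compound exposure. Percent inhibition = 100 − post/pre × 100; mean ± SD, n = 4.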
Background: The patch-clamp technique gives a direct electrical read-out from membranes.

For data set [3], the system named is Rattus norvegicus. As to the kind of experiment: Antidiabetic activity in N-STZ 1.5 rat assessed as increase in plasma insulin level at 1 to 3 mg/kg, po pre-treated for 60 mins followed by 1.5 g/kg glucose treatment and measured up to 120 mins by radioimmunoassay. In kind it is functional, organism-based. Conditions: dose 1-3 mg/kg, time min <=180. Summed up:
(§1)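 Male N-STZ1.5 rats, 25–30 weeks old, fasted overnight, dosed orally with compound or 0.5% methylcellulose vehicle; 60 min later oral glucose load 1.5 g/kg. Tail-vein blood taken pre-dose, at 0, 10, 30, 60 and 120 min; plasma glucose by autoanalyzer, insulin by radioimmunoassay. AUC computed; mean ± SD, n = 6; one-tailed Williams' test.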

The target of data set [4] is T1, Glucose-dependent insulinotropic receptor (Homo sapiens, UniProt Q8TDV5).
T1 sequence (Q8TDV5 whole entry): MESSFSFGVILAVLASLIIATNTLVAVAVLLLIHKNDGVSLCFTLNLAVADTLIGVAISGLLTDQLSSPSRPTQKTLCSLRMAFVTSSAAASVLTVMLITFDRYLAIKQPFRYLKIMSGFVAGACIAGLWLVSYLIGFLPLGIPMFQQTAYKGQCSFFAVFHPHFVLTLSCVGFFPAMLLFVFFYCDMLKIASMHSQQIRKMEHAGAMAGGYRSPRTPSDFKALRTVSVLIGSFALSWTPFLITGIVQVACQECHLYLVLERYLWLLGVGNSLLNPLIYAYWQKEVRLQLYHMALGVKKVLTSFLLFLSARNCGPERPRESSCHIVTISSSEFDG
As to the kind of experiment: Agonist activity at human GPR119 expressed in CHO cells co-expressing cyclic AMP response element incubated for 2 hrs by steady-glo luciferase assay. It counts as cell-based. Summed up:
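CHO cells stably expressing human GPR119, seeded at 10,000 cells/well in MEM α with 500 µg/mL Geneticin overnight, then exposed to graded compound concentrations in MEM α/20 mmol/L HEPES/0.1% BSA for 2 h. cAMP-driven luciferase read with Steady-Glo. Response normalized between vehicle and a 10 µM reference agonist; EC50 as mean of n = 2.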

Data set [5] concerns Rattus norvegicus. As to the kind of experiment: Antidiabetic activity in po dosed N-STZ 1.5 rat assessed as reduction in glucose level pre-treated for 60 mins followed by 1.5 g/kg glucose treatment and measured up to 120 mins by OGTT. It counts as functional, organism-based. Conditions: dose 1-3 mg/kg, time min <=180. Summed up: as §1
Data set [6] in a line: AUC in rat at 1 mg/kg, po by LC/MS/MS analysis. Conditions: in vivo. Also on record: dose 1 mg/kg. It counts as ADME, organism-based. Summed up:
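Cassette dosing, given by mouth at 1 mg/kg in 0.5% methylcellulose aqueous solution, with intravenous arm at 0.1 mg/kg, to non-fasted animals. Blood collected after dosing, plasma deproteinized and centrifuged, compound measured by LC/MS/MS.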

The structures appear in SMILES notation. Activity calls are given as the source filed them. The calls are words filed in the database; no cut-off is given here.

Usually logD stands for the decadic logarithm of the distribution of all forms, ionised or not, between an organic phase and buffer at a given pH. The term inhibition denotes the share of the control response that was lost under treatment. A high value points to a response far below the control. For orientation: EC50 means the concentration needed to bring the measured effect to its halfway point. A higher EC50 goes with lower potency in that assay. Usually AUC stands for concentration integrated over time. Low readings indicate low exposure, high ones high exposure.

hERG (KCNH2), sequence (Q12809 whole entry): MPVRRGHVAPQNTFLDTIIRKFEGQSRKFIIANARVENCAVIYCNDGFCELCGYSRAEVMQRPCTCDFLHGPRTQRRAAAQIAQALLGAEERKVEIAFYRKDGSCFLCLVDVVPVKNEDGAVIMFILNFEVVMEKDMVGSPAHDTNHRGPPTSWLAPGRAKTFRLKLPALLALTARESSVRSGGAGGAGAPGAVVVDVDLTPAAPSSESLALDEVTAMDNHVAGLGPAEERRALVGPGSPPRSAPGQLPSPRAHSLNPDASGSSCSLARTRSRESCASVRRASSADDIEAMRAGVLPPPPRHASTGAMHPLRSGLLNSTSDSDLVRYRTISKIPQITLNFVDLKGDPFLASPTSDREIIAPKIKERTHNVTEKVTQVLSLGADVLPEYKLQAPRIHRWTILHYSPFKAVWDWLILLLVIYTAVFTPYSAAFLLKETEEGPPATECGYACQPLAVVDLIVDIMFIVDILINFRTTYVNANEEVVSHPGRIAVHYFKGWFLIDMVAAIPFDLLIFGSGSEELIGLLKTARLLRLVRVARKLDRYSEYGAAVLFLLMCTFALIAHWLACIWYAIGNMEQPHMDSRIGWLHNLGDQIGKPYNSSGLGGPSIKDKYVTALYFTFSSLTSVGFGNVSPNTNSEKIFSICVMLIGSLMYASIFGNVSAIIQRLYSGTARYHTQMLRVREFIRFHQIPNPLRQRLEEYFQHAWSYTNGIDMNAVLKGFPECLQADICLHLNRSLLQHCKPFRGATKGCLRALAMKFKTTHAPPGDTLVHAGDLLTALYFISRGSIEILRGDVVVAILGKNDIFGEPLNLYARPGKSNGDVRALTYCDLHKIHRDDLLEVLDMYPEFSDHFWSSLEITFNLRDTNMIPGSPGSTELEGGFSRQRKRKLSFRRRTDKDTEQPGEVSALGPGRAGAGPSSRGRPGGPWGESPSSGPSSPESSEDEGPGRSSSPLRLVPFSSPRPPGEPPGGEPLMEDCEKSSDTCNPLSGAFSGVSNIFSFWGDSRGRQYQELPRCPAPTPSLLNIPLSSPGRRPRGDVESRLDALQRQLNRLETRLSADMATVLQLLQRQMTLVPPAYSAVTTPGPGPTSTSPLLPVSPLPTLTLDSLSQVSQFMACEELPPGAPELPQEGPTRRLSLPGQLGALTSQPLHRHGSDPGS

`CC(C)c1noc(N2CCC(Oc3cc(N4CCc5cc(N6CCC[C@H](O)C6=O)ccc54)ncn3)CC2)n1` gave a logD in data set [1] of 3.3. The compound further had an inhibition at 5 min, 10 µM in data set [2] of 31%. Further, the outcome in data set [3] was Active. The compound further displayed an EC50 in data set [4] of 16 nM. For the same compound, the Activity result in data set [5] was “Dose-dependent effect”. Besides, in data set [6], the AUC stood at 1670 ng·h/mL.
